Screening results (PubChem)
The sample as a whole holds a higher share of hits than the screen did.
A1 apoptosis 2: A1 inhibition read as caspase activation | MEF A1-2A-BIM cells, caspase-Glo luminescence, 3 h; percent of clofoctol response, DMSO zero | caspase activation, % (no concentration beside the values) | 24,000 tested, under 10 active; in the data active = caspase activation above about 5.9%
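Material: A1-2A-BIM-expressing MEF cells. Buffer or medium: RPMI-1640 plus 10% FBS. Incubation: cells settled overnight, compound exposure 3 h at 37 °C, 5% CO2. Signal: Caspase-Glo 3/7 luminescence, 1 h at room temperature.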
T cruzi intra: blocks T. cruzi growth inside host cells | actives 4.9% (n = 22,000) | activity score (inhibition), % at 5.01 µM | intracellular Trypanosoma cruzi in host cells, plate reader; in the data active = activity score above about 55%;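 also: parasites and compound incubated about four days before reading; 0% = median of neutral control wells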
INS-1E rescue: rescue of cytokine-induced death in INS-1E beta cells. INS-1E cytokine-induced death, ATP luminescence, 48 h; normalised: neutral wells 0, positive control 100. protection from cytokine-induced ATP loss, % at 10 µM. actives 0.1% (n = 20,000);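 active = mean replicate protection from cytokine-induced ATP loss at least 50% and at least 75% of replicates each reaching 50%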
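Assay system: INS-1E rat cells / Quantity: 8000 cells per well / Medium: RPMI without phenol red, 5% FBS / Probe or stimulus: three-cytokine cocktail (IFN-γ, TNF-α, IL-1β) / Dosing: one compound concentration, pin transfer / Timing: 48 h co-treatment, 10 min post-lysis read / Technique: CellTiter-Glo luminescence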
The depositor's hits bear a star.

Results for C[C@H]1CN([C@@H](C)CO)C(=O)Cc2cc(NC(=O)Nc3ccc4c(c3)OCO4)ccc2O[C@@H]1CN(C)Cc1ccc(C(F)(F)F)cc1 ?
A1 apoptosis 2: 0.0; T cruzi intra: 71.3*; INS-1E rescue: -41.8

How did C[C@H]1CN([C@@H](C)CO)C(=O)c2cccc(NC(=O)CCCCCC(=O)Nc3ccccc3N)c2O[C@@H]1CN(C)Cc1ccc(-c2ccccc2)cc1 do in these assays?
A1 apoptosis 2: 0.6; T cruzi intra: 66.7*; INS-1E rescue: -13.1

Results for C[C@@H]1CN([C@H](C)CO)C(=O)c2cccc(NC(=O)c3nc4ccccc4s3)c2O[C@@H]1CN(C)C(=O)Nc1ccc(F)cc1 ?
T cruzi intra: 12.7; INS-1E rescue: -5.1

Results for COc1cc(Br)cc(/C=N/NC(=O)CCCCCCC(=O)Nc2ccccc2O)c1O ?
T cruzi intra: 31.9; INS-1E rescue: 3.7

Results for C[C@H](CO)N1C[C@H](C)[C@H](CN(C)Cc2ccc(-c3ccccc3)cc2)Oc2c(NC(=O)c3ccc(-c4nccs4)cc3)cccc2C1=O ?
A1 apoptosis 2: -0.8; T cruzi intra: 51.9; INS-1E rescue: -46.2

Results for COc1ccc(S(=O)(=O)Nc2ccc3c(c2)CC(=O)N([C@H](C)CO)C[C@@H](C)[C@H](CN(C)Cc2ccc(Cl)c(Cl)c2)O3)cc1 ?
T cruzi intra: 69.6*; INS-1E rescue: -20.8

How did O=C(N/N=C/c1cccc(O)c1O)c1ccccn1 do in these assays?
T cruzi intra: 29.3; INS-1E rescue: -54.5

How did C[C@H](CO)N1C[C@H](C)[C@H](CN(C)S(=O)(=O)c2ccccc2)Oc2ncc(C#Cc3ccccc3)cc2C1=O do in these assays?
A1 apoptosis 2: 1.3; T cruzi intra: 48.2

What do the screens show for `COc1ccc(NC(=O)Nc2ccc3c(c2)C(=O)N([C@@H](C)CO)C[C@@H](C)[C@@H](CN(C)S(=O)(=O)c2ccc(F)cc2)O3)cc1`?
A1 apoptosis 2: -0.7; T cruzi intra: -14.0; INS-1E rescue: 5.9

Results for CNC[C@@H]1OCCCC[C@@H](C)Oc2ccc(NS(=O)(=O)c3ccc(Cl)cc3)cc2C(=O)N([C@@H](C)CO)C[C@H]1C ?
A1 apoptosis 2: -0.1

Results for C[C@@H]1CN([C@@H](C)CO)C(=O)Cc2cc(NC(=O)C3CCCCC3)ccc2O[C@@H]1CN(C)Cc1ccc2c(c1)OCO2 ?
T cruzi intra: 2.5; INS-1E rescue: -1.4

How did C[C@@H]1CN([C@@H](C)CO)C(=O)c2cccc(NC(=O)Nc3ccc(C(F)(F)F)cc3)c2O[C@@H]1CN(C)Cc1ccc(C(F)(F)F)cc1 do in these assays?
T cruzi intra: 80.6*; INS-1E rescue: -87.6

How did COc1ccc(C#Cc2cnc3c(c2)C(=O)N([C@H](C)CO)C[C@H](C)[C@H](CN(C)S(=O)(=O)c2ccccc2)O3)cc1OC do in these assays?
A1 apoptosis 2: -1.0; T cruzi intra: 36.5

How did COc1ccc(CN(C)C[C@@H]2Oc3ccc(NS(=O)(=O)c4ccc(Cl)cc4)cc3CC(=O)N([C@H](C)CO)C[C@H]2C)cc1 do in these assays?
A1 apoptosis 2: -0.7; T cruzi intra: 67.6*; INS-1E rescue: -0.2

Results for C[C@H]1CN([C@@H](C)CO)C(=O)c2cc(NC(=O)CCC(F)(F)F)ccc2O[C@@H]1CN(C)C(=O)Nc1ccccc1 ?
A1 apoptosis 2: 0.4; T cruzi intra: -5.9; INS-1E rescue: 8.2

Results for C[C@H]1CN([C@@H](C)CO)C(=O)Cc2cc(NC(=O)Nc3ccc(C(F)(F)F)cc3)ccc2O[C@H]1CN(C)S(=O)(=O)c1cccs1 ?
A1 apoptosis 2: -0.6; T cruzi intra: 9.0; INS-1E rescue: -9.4

Results for Cc1noc(C)c1S(=O)(=O)Nc1ccc2c(c1)C(=O)N([C@H](C)CO)C[C@H](C)[C@@H](CN(C)Cc1ccc(Cl)c(Cl)c1)O2 ?
T cruzi intra: 63.4*; INS-1E rescue: -9.8

What do the screens show for `CC(C)NC(=O)Nc1ccc2c(c1)C(=O)N([C@H](C)CO)C[C@@H](C)[C@@H](CN(C)Cc1ccc(C(=O)Nc3ccccc3N)cc1)O2`?
A1 apoptosis 2: -0.2; T cruzi intra: 12.0; INS-1E rescue: 10.9

What do the screens show for `C[C@H]1CN([C@@H](C)CO)C(=O)c2cccc(NC(=O)c3nc4ccccc4s3)c2O[C@@H]1CN(C)Cc1ccc(C(F)(F)F)cc1`?
T cruzi intra: 63.6*; INS-1E rescue: -18.9
